S1P3 agonist = human S1P3 receptor agonists, primary screen, cell-based, primary and confirmation, NFAT-BLA reporter. AID 373, 2006. Sphingosine 1-phosphate receptor 3 (Homo sapiens), Q99500. hit rate 0.1% among 60,000. activation, % at 4.5 µM. S1P3 NFAT-BLA reporter cells, agonism, FRET ratio; relative to 1 µM S1P, basal subtracted;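 active means activation above the screen-wide mean plus 3 SD, cut at about 4.5% in these data, passing the limit was not always enough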
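Assay system: CHO cells stably expressing human S1P3, Gα16 and NFAT-β-lactamase reporter. Timing: overnight plating, 4 h compound 37 °C, 2 h substrate RT. Signal: β-lactamase FRET emission ratio 460/535 nm. Measure: percent activation versus median 1 µM S1P response, basal-subtracted, per plate. Repeats: primary screen single test, confirmation screen in triplicate.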
S1P1 ag-PAM = S1P1 agonists and agonism potentiators, primary screen, cell-based, primary and confirmation screens, CRE-bla reporter; Sphingosine 1-phosphate receptor 1 (Homo sapiens), P21453; S1P1 CRE-bla cells, forskolin, beta-lactamase FRET, potentiator mode; S1P1 agonist co-added at EC20, 2 nM; 100% = saturating reference agonist, 0% = basal; activation, % at 9.5 µM; hit rate 0.57% among 56,000; AID 449, 2006;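 active means activation above a cutoff set at the mean activation of all tested compounds plus 3 SD, cut at about 54% in these data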;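 further: forskolin at 4 µM as EC80 and the EC20 agonist is SEW2871; 100% = SEW2871 at its EC100 plus forskolin at EC80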
M1 antag = antagonists of rat M1 muscarinic receptor | Muscarinic acetylcholine receptor M1 (Rattus norvegicus), P08482 | CHO-M1 cells, Fluo-4 calcium, ACh EC80 antagonist mode; stronger effect = lower value | B-score at 10 µM | hit rate 3.4% among 64,000;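 active means calcium fluorescence response, raw or row-and-column corrected B-score, differing from the plate sample mean either way at a set confidence level, mostly lower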
SF1 activator = activators of human SF-1, primary screen, cell-based, CHO-K1, Gal4-SF-1 LBD, luciferase luminescence | Steroidogenic factor 1 (Homo sapiens), Q13285 | activation, % at 10 µM | AID 522, 2006 | hit rate 1.9% among 65,000 | CHO-K1 Gal4-SF-1 LBD luciferase reporter; % increase over DMSO SF-1-specific signal;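 active means activation above the mean activation of all tested compounds plus 3 SD, cut at about 50% in these data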
Target sequence (Q13285 whole entry, looked up, the tested form may be a part): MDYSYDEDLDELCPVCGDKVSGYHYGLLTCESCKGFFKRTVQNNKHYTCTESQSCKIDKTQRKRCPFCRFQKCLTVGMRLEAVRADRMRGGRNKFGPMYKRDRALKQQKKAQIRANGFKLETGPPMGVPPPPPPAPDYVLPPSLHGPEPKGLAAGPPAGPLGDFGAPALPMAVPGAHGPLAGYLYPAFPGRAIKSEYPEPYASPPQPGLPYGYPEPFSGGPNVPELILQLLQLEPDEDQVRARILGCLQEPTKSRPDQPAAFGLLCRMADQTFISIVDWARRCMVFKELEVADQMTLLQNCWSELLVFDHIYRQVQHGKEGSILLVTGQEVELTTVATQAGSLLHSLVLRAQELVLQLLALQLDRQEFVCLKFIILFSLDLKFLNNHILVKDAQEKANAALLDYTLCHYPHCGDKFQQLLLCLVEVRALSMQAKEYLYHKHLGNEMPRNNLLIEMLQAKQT
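Assay system: CHO-K1 cells co-transfected with Gal4 DBD–human SF-1 LBD, 5xGal4 luciferase reporter / Input: 4,000 cells per well / Incubation: 20 h compound exposure at 37 °C after 1 h cell settling / Detection: SteadyLite luciferase luminescence / Control set: DMSO negative control and −SF1 background wells / Replication: one test per compound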
M1 ag = M1 muscarinic receptor agonists, primary screen, CHO-M1 cells, Fluo-4 calcium, agonist mode; Fluo-4 calcium fluorescence; stronger effect = higher value; B-score at 10 µM; hit rate 3% among 64,000;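 active means fluorescence rise, raw or as B-score row- and column-corrected plate score, outside the 99.7% band of its plate's samples, either direction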
RORa activator = activators of orphan receptor RORA, primary screen, cell-based, luminescence | hit rate 1.5% among 65,000 | activation, % at 10 µM | AID 560, 2006 | CHO-K1 Gal4-RORA LBD luciferase reporter; percent increase over mock-subtracted basal signal | Nuclear receptor ROR-alpha (Homo sapiens), P35398;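 active means activation above the mean of all tested compounds plus 3 SD, cut at about 49% in these data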;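 further: 0% = DMSO-treated RORA cells and 100% = added signal equal to DMSO minus mock-transfected cells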
M1 ag confirm = rat M1 muscarinic receptor agonists, confirmation, CHO-M1 cells, Fluo-4 calcium, duplicate retest; fluorescence change (max-min) at 10 µM; shares compounds with M1 ag; AID 1488, 2009; hit rate 19% among 1,700; Fluo-4 calcium fluorescence, agonist mode; actives lie on both sides;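 active means fluorescence change differs from the solvent-only DMSO control mean at a set confidence level in both duplicate runs; inconclusive means differs from solvent-only control mean in just one of two runs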;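 further: an EC20 dose of acetylcholine follows compound addition during the same imaging run; raw fluorescence intensity difference in instrument units with no normalization to controls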
M4 agonist ctr = agonist activity at rat M4 receptor, confirmation, counter-screen for M1 allosteric modulator project, cell-based, agonist mode; hit rate 9% among 1,700; AID 1741, 2009; fluorescence change (max-min) at 10 µM; shares compounds with M1 ag; CHO M4/Gqi5 cells, Fluo-4 calcium fluorescence; actives lie on both sides;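 active means fluorescence change differing from the plate's solvent-only control wells at 99.7% confidence in both duplicates, whether higher or lower; inconclusive means differs from solvent controls in only one of two duplicates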
Numbers without * were called inactive; ? = inconclusive; . = no result given. The list is not random: actives were taken first. Their share in the collection is about 8.8%.

SMILES | S1P3 agonist | S1P1 ag-PAM | M1 antag | SF1 activator | M1 ag | RORa activator | M1 ag confirm | M4 agonist ctr
O=C(c1ccco1)N1CCN=C1SCc1cccnc1 | -1 | 5 | 0.18 | -8 | -0.22 | 6 | . | .
Cc1cccc2c(=O)oc(-c3ccc4c(c3)C(=O)N(CC3CCCO3)C4=O)nc12 (stereo not given) | -1 | -20 | 0.35 | -6 | 0.01 | 2 | . | .
COc1ccccc1NC(=O)CN1CCN(CC(=O)Nc2cc(NC(C)=O)ccc2OC)CC1 | 0 | -21 | 0.068 | -7 | 3.7* | 2 | ? | -31
CC(C)n1c(N2CCN(CC(=O)Nc3ccc4c(c3)OCCO4)CC2)nc2ccccc21 | 0 | -18 | -1.2 | 2 | 4* | 5 | -22* | ?
CN(C)S(=O)(=O)c1cccc(-c2cn3ccccc3n2)c1 | -1 | -3 | -1.6 | 2 | -0.095 | -8 | . | .
CC(=O)Nc1ccc(S(=O)(=O)N2CCN(CC(=O)NC3CCCC3)CC2)cc1 | . | . | 0.46 | -11 | 0.58 | -4 | . | .
O=c1oc2c3c4c(cc2c2c1CCC2)OCCN4CCC3 | 1 | . | -1.4 | -21 | 24* | 0 | 111* | 93
Cc1cc(C)nc(/N=C2\NC(=O)CC(C(=O)O)N2CCc2c[nH]c3ccccc23)n1 (stereo not given) | 0 | -12 | -0.58 | 3 | 3.2* | -8 | -17 | -28
Cc1n[nH]c(C)c1N1C(=O)c2cccc3c(N4CCCCCC4)ccc(c23)C1=O | -2 | 55 | -14* | -9 | 451* | -10 | 2972* | 2513*
O=C(OCc1ccc2c(c1)OCO2)c1ccc(S(=O)(=O)N2CCCCC2)cc1 | -1 | 1 | -0.11 | 7 | 0.57 | 18 | . | .
CCOC(=O)N1CC=C2C(C#N)=C(N)C(C#N)(C#N)[C@H](c3ccsc3)[C@H]2C1 | 1 | -23 | 0.77 | -7 | -0.41 | 0 | . | .
CC(NC(=O)C(CC(=O)OC(C)(C)C)NC(=O)OC(C)(C)C)C(N)=O (stereo not given) | -1 | -3 | 1.4 | -26 | -1.2 | -13 | . | .
COc1cc(-c2nnc(COC(=O)C3c4ccccc4Oc4ccccc43)o2)cc(OC)c1OC | 0 | -12 | -1.7 | -13 | 1.6 | -3 | . | .
O=C(Nc1ccc(F)cc1)N(Cc1ccco1)Cc1cc2cc3c(cc2[nH]c1=O)OCO3 | -1 | -18 | 0.79 | 13 | -2.5* | 24 | -13 | -22
CN(Cc1ccccc1)c1ncnc2c1cnn2-c1ccccc1 | . | . | -0.86 | 23 | -1.1 | 43 | . | .
COc1ccc(Cn2c(-c3ccco3)nc3oc4cc(OC)ccc4c(=O)c3c2=O)cc1 | 0 | -33 | 0.43 | -3 | -0.27 | 9 | . | .
Cc1cc(C)nc(NC2=NCC(=O)N2c2cccc(Cl)c2)n1 | -3 | -1 | 0.58 | 1 | -0.28 | 0 | . | .
O=C(CCn1nnc2ccccc21)Nc1nnc(-c2ccccc2F)s1 | -1 | 10 | 0.19 | 19 | -0.051 | -13 | . | .
O=C(c1cc(-c2ccncc2)nc2ccccc12)N1CCN(c2ccccn2)CC1 | . | . | -0.34 | 13 | 1.6 | 24 | . | .
CCC(=O)N1CCN(c2ccccc2NC(=O)c2cccc(C)c2)CC1 | 0 | -1 | -0.57 | 11 | 9.8* | -4 | -15 | ?
O=S(=O)(c1ccc(Oc2ncnc3scc(-c4ccccc4)c23)cc1)N1CCOCC1 | 0 | -6 | -0.44 | 17 | 7* | 13 | ? | ?
CC(=O)N1CCN(c2ccccc2NC(=O)COc2cc(C)ccc2C(C)C)CC1 | 2 | -24 | -0.87 | 1 | 4.3* | -7 | -26* | -56
O=C(NCc1cccs1)C1CC(=O)N(c2ccccc2)C1 (stereo not given) | 0 | 1 | 0.4 | -4 | 0.15 | -7 | . | .
CCCN(CCC)c1nc(C)cc(C(C#N)c2nc3ccccc3o2)n1 (stereo not given) | -1 | 2 | 0.19 | -11 | 6.4* | -6 | 4.7 | -24
COc1ccc(CCNc2c(C)c(C)nc3ncnn23)cc1 | 2 | 134* | -1.2* | -81 | 3.3* | -78 | 15 | -38
SMILES | S1P3 agonist | S1P1 ag-PAM | M1 antag | SF1 activator | M1 ag | RORa activator | M1 ag confirm | M4 agonist ctr
O=C(Nc1ccc(Cc2ccncc2)cc1)c1ccc(S(=O)(=O)N2CCOCC2)cc1 | -2 | 25 | -2.5* | -7 | 13* | -35 | -17 | ?
CC(=O)c1c(C)nn(CC(O)Cn2c3c(c4cc(C)ccc42)CCCC3=O)c1C (stereo not given) | 0 | 2 | 0.39 | 20 | 5.2* | -8 | -42* | -82
COc1ccccc1NC(=O)c1ccccc1-c1nc(-c2ccccc2OC)no1 | -1 | . | -1.4 | -5 | 7.3* | -6 | -29* | -50
O=C(CC1CCCC1)OCn1nnc2ccccc2c1=O | 0 | -13 | -0.39 | -3 | 0.25 | 11 | . | .
O=C(CN1CCCCC1)Nc1cccc(Br)c1 | -1 | 2 | 0.61 | -8 | 0.38 | -15 | . | .
Cc1ccc2cc(CCNC(=O)C(C)(C)C)c(=O)[nH]c2c1 | -1 | -19 | -0.45 | -17 | -0.18 | 15 | . | .
COc1ccc(NC(C)=O)cc1NC(=O)CN1CCN(CC(=O)Nc2ccccc2Cl)CC1 | 0 | -1 | -0.035 | 18 | 4* | 2 | ? | -71
COc1ccc(OC)c(S(=O)(=O)N2CCC(C(=O)Nc3cccc(C(F)(F)F)c3)CC2)c1 | -1 | 14 | -0.72 | -5 | 4.4* | -4 | -12 | -12
c1ccc(-n2nnnc2SCCCSc2nc3ccccc3s2)cc1 | -1 | 19 | -0.85 | -2 | 27* | -25 | 26 | ?
Nc1nc(CN2CCN(c3cccc(Cl)c3)CC2)nc(N2CCCc3ccccc32)n1 | 0 | 0 | -0.84 | -4 | 0.11 | 5 | . | .
CS(=O)(=O)N(CC(=O)N1CCCCCC1)c1ccc2c(c1)OCCO2 | 0 | 3 | -0.14 | -2 | -2.1* | -8 | 22 | -25
O=C1OCCC1Sc1nc2ccccc2s1 (stereo not given) | -1 | 24 | -0.095 | 3 | -0.11 | -19 | . | .
COc1cccc2cc(-c3nc(-c4cccs4)cs3)c(=O)oc12 | -1 | 18 | 0.58 | 33 | 14* | 55* | ? | ?
COc1cc(-c2nc3cnccn3c2Nc2ccc3c(c2)OCCO3)ccc1O | . | . | 0.26 | 18 | 3.5* | 25 | -4.2 | ?
Cc1cc(NC(=O)CC23CC4CC(C2)CC(CC(=O)Nc2cc(C)on2)(C4)C3)no1 | -1 | 0 | 0.29 | 1 | 0.012 | -1 | . | .
O=C(CP(=O)(c1ccccc1)c1ccccc1)Nn1cnnc1 | . | . | 0.88 | . | -1.6 | . | . | .
